Measurements taken from ChEMBL document CHEMBL1255244, “Antimycobacterial Activity and Mechanism of Action of NAS-91” (2008).
Values after ≈ are worked out from the molar mass of the structure shown. Active and inactive are the calls of the source. No cut-off for these calls is given here.

Columns and labels:
BCG = experiment: Inhibition of delta-9 desaturase activity in Mycobacterium bovis BCG cell extract 1173P2 assessed as inhibition of oleic acid synthesis at 25 ug/ml after 1 hr in presence of NADPH and [1-14C]stearoyl-CoA; format: cell-free; set-up: scale not given: the % may be the effect or the level left; conditions: Mycobacterium bovis BCG str. Pasteur 1173P2
How it was run: (§1)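 Cell-free assay. BCG grown in Sauton's with 20 µg/ml FeSO4, French-press lysed in 0.25 M sucrose. 1 mg lysate, 1 µmol NADPH, phosphate buffer pH 7.2, in 1 ml. Inhibitor preincubated 10 min at 37°C, then 0.25 µCi [1-14C]stearoyl-CoA added, 37°C 1 h. Saponified, methylated, [14C]oleate band scraped and counted. Triplicates, one of two experiments, mean ± SEM.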

[1] = system: Mycobacterium bovis BCG str. Pasteur 1173P2; experiment: Antimycobacterial activity against Mycobacterium bovis BCG 1173P2 assessed as inhibition of oleic acid methyl ester synthesis after 8 hrs; format: functional
How it was run: (§2)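 BCG in Sauton's medium, drug 8 h, then [14C]acetate labelling for 16 h. Methyl esters resolved by 2-D TLC: first dimension without silver, hexane-ethyl acetate 19:1 run twice; then silver nitrate layer, petroleum ether-diethyl ether 17:3 run three times. Triplicates, one of three experiments, mean ± SEM, Student's t test.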

[2] = system: Mycobacterium bovis BCG str. Pasteur 1173P2; experiment: Antimycobacterial activity against Mycobacterium bovis BCG 1173P2 assessed as inhibition of oleic acid methyl ester synthesis at 100 ug/ml after 8 hrs; format: functional; how it was run: as §2
[3] = Antimycobacterial activity against Mycobacterium bovis BCG 1173P2; format: functional, Mycobacterium bovis BCG str. Pasteur 1173P2; conditions: Mycobacterium tuberculosis variant bovis BCG
How it was run: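 M. bovis BCG on Middlebrook 7H11 agar with OADC and increasing inhibitor concentrations. Serial 10-fold dilutions of actively growing culture plated, 37°C for 10 to 14 days.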

BCG 1173P2 = experiment: Inhibition of delta-9 desaturase activity in Mycobacterium bovis BCG 1173P2 cell extract assessed as inhibition of oleic acid synthesis at 10 to 100 ug/ml after 1 hr in presence of NADPH and [1-14C]stearoyl-CoA; format: cell-free; conditions: Mycobacterium bovis BCG str. Pasteur 1173P2; how it was run: as §1
[4] = system: Mycobacterium bovis BCG str. Pasteur 1173P2; experiment: Antimycobacterial activity against Mycobacterium bovis BCG 1173P2 assessed as inhibition of FAS-2 activity at 5 ug/ml after 8 hrs; format: functional
How it was run: (§3)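 Mid-log BCG in Sauton's medium, drug at 37°C for 8 h, then 1 µCi/ml [2-14C]acetate for 16 h. Cells PBS-washed, hydrolysed in 15% tetrabutylammonium hydroxide at 100°C overnight, methylated with CH3I. TLC: MAME bands scraped and counted; FAMEs (50,000 cpm) on reverse-phase TLC, chloroform-methanol 2:3. INH 1 µg/ml positive control. Triplicates, one of three experiments, mean ± SEM.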

[5] = system: Mycobacterium bovis BCG str. Pasteur 1173P2; experiment: Antimycobacterial activity against Mycobacterium bovis BCG 1173P2 assessed as inhibition of mycolic acid biosynthesis; format: functional; how it was run: as §3
[6] = system: Mycobacterium bovis BCG str. Pasteur 1173P2; experiment: Antimycobacterial activity against Mycobacterium bovis BCG 1173P2 assessed as inhibition of mycolic acid biosynthesis at 100 ug/ml after 8 hrs; format: functional; set-up: scale not given: the % may be the effect or the level left; how it was run: as §3
[7] = system: Mycolicibacterium smegmatis; experiment: Antimycobacterial activity against Mycobacterium smegmatis at 100 ug/ml after 15 to 20 days by agar proportion method; format: functional, organism-based
[8] = system: Mycobacterium tuberculosis; experiment: Antimycobacterial activity against Mycobacterium tuberculosis H37Rv at 10 ug/ml after 15 to 20 days by agar proportion method; format: functional
How it was run: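 Agar proportion method. H37Rv grown in 7H9 at 37°C with shaking to OD600 1.0. Diluted log-phase culture giving about 1,000 CFU plated on 7H11+OADC control and drug-containing plates, incubated 37°C.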

| Structure (SMILES) | Activity (BCG) [%] | Activity [1] | Activity [2] | MIC [3] [µg/mL] | Activity (BCG 1173P2) | Activity [4] | Activity [5] | Activity [6] [%] | Activity [7] | Activity [8] [%] |
| --- | --- | --- | --- | --- | --- | --- | --- | --- | --- | --- |
| O=C(CC(=O)C(F)(F)F)c1ccc([N+](=O)[O-])cc1 | 25 | Dose-dependent effect | Active | 50 (≈ 191 µM) | – | – | – | – | – | – |
| Oc1ccc(Cl)cc1Oc1ccc(Cl)c2cccnc12 | 75 | Dose-dependent effect | Active | 10 (≈ 32.7 µM) | Dose-dependent effect | Active | Active | 55 | inactive | 99 |
